36 compounds from ChEMBL document CHEMBL4422682, “Synthesis and urease inhibitory potential of benzophenone sulfonamide hybrid in vitro and in silico” (Bioorg Med Chem, 2019) can be followed below.

T1 sequence (P07374 whole entry): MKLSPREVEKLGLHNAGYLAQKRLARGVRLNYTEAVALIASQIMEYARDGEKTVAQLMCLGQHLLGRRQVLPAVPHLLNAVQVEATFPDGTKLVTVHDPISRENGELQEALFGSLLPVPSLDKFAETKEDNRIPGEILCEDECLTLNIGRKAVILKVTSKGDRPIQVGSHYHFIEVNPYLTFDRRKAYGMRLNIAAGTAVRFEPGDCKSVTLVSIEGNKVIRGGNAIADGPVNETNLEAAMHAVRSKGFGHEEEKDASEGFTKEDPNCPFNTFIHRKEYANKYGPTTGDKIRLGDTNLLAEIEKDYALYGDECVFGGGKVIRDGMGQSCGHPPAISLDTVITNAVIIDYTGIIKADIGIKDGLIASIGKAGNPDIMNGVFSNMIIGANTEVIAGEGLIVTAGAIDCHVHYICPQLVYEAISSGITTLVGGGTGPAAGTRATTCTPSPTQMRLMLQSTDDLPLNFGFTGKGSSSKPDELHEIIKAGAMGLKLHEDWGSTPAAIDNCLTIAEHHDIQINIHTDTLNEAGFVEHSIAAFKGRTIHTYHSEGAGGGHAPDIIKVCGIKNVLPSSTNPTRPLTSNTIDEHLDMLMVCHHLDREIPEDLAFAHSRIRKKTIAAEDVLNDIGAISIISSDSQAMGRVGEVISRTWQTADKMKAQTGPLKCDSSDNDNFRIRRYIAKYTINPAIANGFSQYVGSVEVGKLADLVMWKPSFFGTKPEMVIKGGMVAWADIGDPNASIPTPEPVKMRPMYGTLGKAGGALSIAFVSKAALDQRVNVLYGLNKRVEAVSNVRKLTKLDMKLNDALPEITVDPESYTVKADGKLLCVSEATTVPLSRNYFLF

One experiment deals with T1, Urease (Canavalia ensiformis, UniProt P07374). In words: Inhibition of jack bean urease using urea as substrate preincubated for 15 mins followed by substrate addition and measured after 10 mins by ELISA. The essentials:
(§1)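 Compounds preincubated with urease (1 U/well) for 15 min at 30 °C. Urea (100 mM, as added) introduced and incubation continued at 30 °C. Ammonia formed was detected by the Weatherburn phenol-hypochlorite method: alkaline reagent (0.5% w/v NaOH, 0.1% NaOCl) and phenol reagent (1% w/v phenol, 0.005% w/v nitroprusside) were added, then 50 min at 30 °C. Absorbance read at 630 nm on a plate reader.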
(In general: In an ELISA, binding on a coated surface is turned into a signal by an enzyme label.)
By IC50 is commonly meant the midpoint of a concentration-inhibition curve. For the compound `O=[N+]([O-])c1ccc(NC(=S)N/N=C(\c2ccccc2)c2ccc(O)cc2)cc1`, it took 26.1 µM to reach half-maximal inhibition (IC50).
Still for that read-out and setting: as for `Oc1ccc(/C(=N/NC(=S)Nc2cccc(Br)c2)c2ccccc2)cc1`, the figure is 8.7 µM; as for `CC(=O)Nc1ccc(S(=O)(=O)Nc2ccc(Br)cc2)cc1`, 62.4 µM.

The target in the next experiment is T2, Bacterial urease (Bacteria, UniProt Q03282+Q03283+Q03284).
T2 sequence (Q03282 whole entry): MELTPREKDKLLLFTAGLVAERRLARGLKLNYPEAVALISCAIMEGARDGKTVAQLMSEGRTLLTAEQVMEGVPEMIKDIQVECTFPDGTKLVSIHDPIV
T2 sequence (Q03283 whole entry): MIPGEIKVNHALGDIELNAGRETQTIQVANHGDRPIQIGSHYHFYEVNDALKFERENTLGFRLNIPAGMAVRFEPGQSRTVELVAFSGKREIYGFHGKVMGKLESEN
T2 sequence (Q03284 whole entry): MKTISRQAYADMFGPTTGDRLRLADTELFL
In words: (§2) Inhibition of bacterial urease using urea as substrate preincubated for 15 mins followed by substrate addition […]. It counts as protein-complex assay. In short, it runs like this: as §1
Consider `O=[N+]([O-])c1cc(S(=O)(=O)NN=C(c2ccccc2)c2ccccc2)ccc1Cl`, for which the IC50 entry is recorded as “Not Active”.
Same read-out and setting: the value for `O=[N+]([O-])c1cccc(S(=O)(=O)NN=C(c2ccccc2)c2ccccc2)c1Cl` was “Not Active”.
In the case of `O=S(=O)(NN=C(c1ccccc1)c1ccccc1)c1cc(Cl)c(Cl)cc1Cl`, the IC50 result was “Not Active”.
The same measure, in the same setting: the value for `O=[N+]([O-])c1ccc(S(=O)(=O)NN=C(c2ccccc2)c2ccccc2)cc1` was “Not Active”; that for `O=S(=O)(NN=C(c1ccccc1)c1ccccc1)c1ccccc1` was “Not Active”.
Still for that read-out and setting: as for `COc1ccc(S(=O)(=O)NN=C(c2ccccc2)c2ccccc2)c(OC)c1`, the entry is “Not Active”.
On to `COc1ccc(S(=O)(=O)NN=C(c2ccccc2)c2ccccc2)cc1`, for which the IC50 result is given as “Not Active”.
The same measure, in the same setting: the value for `CCCCS(=O)(=O)NN=C(c1ccccc1)c1ccccc1` was “Not Active”.
Regarding `O=S(=O)(NN=C(c1ccccc1)c1ccccc1)c1ccccc1Cl`, the IC50 entry was “Not Active”.
Same read-out and setting: the value for `O=S(=O)(NN=C(c1ccccc1)c1ccccc1)c1ccc(Cl)cc1Cl` was “Not Active”; that for `O=[N+]([O-])c1cccc(S(=O)(=O)NN=C(c2ccccc2)c2ccccc2)c1` was “Not Active”.
Regarding `O=S(=O)(NN=C(c1ccccc1)c1ccccc1)c1ccc2ccccc2c1`, the IC50 result is reported as “Not Active”.
As for `Cc1cc(S(=O)(=O)NN=C(c2ccccc2)c2ccccc2)c(C)cc1Cl`, the IC50 entry is given as “Not Active”.
Same read-out and setting: as for `O=[N+]([O-])c1ccccc1S(=O)(=O)NN=C(c1ccccc1)c1ccccc1`, the entry is “Not Active”.

Another experiment has as its target Bacterial urease (Bacteria, UniProt Q03284). Described as §2. The format is protein-complex assay. In short, it runs like this:
as §1
For the compound `O=S(=O)(N/N=C(\c1ccccc1)c1ccc(O)cc1)c1ccccc1Cl`, the IC50 was found to be 16.9 µM.
On the same count and under the same terms, as for `O=S(=O)(N/N=C(\c1ccccc1)c1ccc(O)cc1)c1cc(Cl)c(Cl)cc1Cl`, the figure is 57.9 µM.
As to `O=S(=O)(CCCl)N/N=C(\c1ccccc1)c1ccc(O)cc1`, half-maximal inhibition (IC50) was put at 55 µM.
`O=S(=O)(N/N=C(\c1ccccc1)c1ccc(O)cc1)c1ccccc1` gave an IC50 of 16.3 µM.
The same measure, in the same setting: as for `O=S(=O)(NN=C(c1ccccc1)c1ccccc1)c1cc(Cl)cc(Cl)c1O`, the figure is 71.6 µM; as for `O=[N+]([O-])c1ccc(S(=O)(=O)NN=C(c2ccccc2)c2ccccc2)c([N+](=O)[O-])c1`, 69 µM; as for `CN(C)c1cccc2c(S(=O)(=O)NN=C(c3ccccc3)c3ccccc3)cccc12`, 72.2 µM.
On the same count and under the same terms, as for `O=[N+]([O-])c1ccc(S(=O)(=O)N/N=C(\c2ccccc2)c2ccc(O)cc2)cc1`, the figure is 3.9 µM; as for `O=S(=O)(N/N=C(\c1ccccc1)c1ccc(O)cc1)c1ccc(Cl)cc1Cl`, 18 µM.
The same measure, in the same setting: the value for `O=S(=O)(N/N=C(\c1ccccc1)c1ccc(O)cc1)c1cc(Cl)cc(Cl)c1O` was 4.97 µM; that for `COc1ccc(S(=O)(=O)N/N=C(\c2ccccc2)c2ccc(O)cc2)cc1` was 14.5 µM.
Regarding `Cc1ccc([N+](=O)[O-])cc1S(=O)(=O)NN=C(c1ccccc1)c1ccccc1`, half-maximal inhibition (IC50) required 69 µM.
On the same count and under the same terms, as for `CC(=O)NO` [ACETOHYDROXAMIC ACID], the figure is 29.2 µM; as for `O=S(=O)(N/N=C(\c1ccccc1)c1ccc(O)cc1)c1cc(Cl)ccc1Cl`, 31.2 µM.
Still for that read-out and setting: as for `O=[N+]([O-])c1cccc(S(=O)(=O)N/N=C(\c2ccccc2)c2ccc(O)cc2)c1`, the figure is 13.7 µM; as for `O=S(=O)(NN=C(c1ccccc1)c1ccccc1)c1ccc(Cl)cc1`, 66.1 µM; as for `CN(C)c1cccc2c(S(=O)(=O)N/N=C(\c3ccccc3)c3ccc(O)cc3)cccc12`, 5.7 µM.
The same measure, in the same setting: as for `CS(=O)(=O)N/N=C(\c1ccccc1)c1ccc(O)cc1`, the figure is 43.4 µM.

For the next experiment, the target named is Bacterial urease (Bacteria) (UniProt Q03282+Q03283+Q03284). The experiment is described as follows: Potency index, ratio of acetohydroxamic acid IC50 to test compound IC50 for bacterial urease. It counts as protein-complex assay. In short, it runs like this: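 Spectrophotometric urease inhibition assay underlying the IC50s in the ratio, for test compounds and acetohydroxamic acid. Compound pre-incubated with urease (1 U/well) at 30 °C for 15 min. Urea (100 mM) was added and incubation continued at 30 °C. Phenol–nitroprusside and alkaline hypochlorite reagents were added, then 50 min at 30 °C. Ammonia was measured by the Weatherburn method, with absorbance change at 630 nm.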
In the case of `O=[N+]([O-])c1ccc(S(=O)(=O)N/N=C(\c2ccccc2)c2ccc(O)cc2)cc1`, the Ratio IC50 is 10.

The target of another experiment is T1, Urease. The experiment is described as follows: Inhibition of jack bean urease assessed as reduction in ammonia production using urea as substrate after 30 mins by indophenol method. In short, it runs like this: as §1
On to `NS(=O)(=O)c1ccc(CCNC=C2C(=O)NC(=S)NC2=O)cc1`, for which the IC50 amounted to 11.5 µM.
